This is an account of results in ChEMBL document CHEMBL4270482, “Cytotoxic Fusicoccane-Type Diterpenoids from Streptomyces violascens Isolated from Ailuropoda melanoleuca Feces” (J Nat Prod, 2017).

Experiment [1] deals with HCT-116. Briefly: Cytotoxicity against human HCT116 cells assessed as inhibition of growth incubated for 72 hrs by MTT assay. It is filed as functional, cell-based. The note with it: HCT-116, 72 h. The method, boiled down:
(§1)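 Cells grown in RPMI-1640 or DMEM with 10% heat-inactivated FBS. Exposed to six concentrations (100, 33, 10, 3.3, 1.0, 0.33 μM) for 72 h at 37 °C. MTT (5 mg/mL, 10 μL) added for 4 h, then medium removed and DMSO added, absorbance read at 570 nm. IC50 is the concentration giving 50% lower absorbance than control. Mean ± SD of three independent experiments; adriamycin positive control.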

In experiment [2] the test system is NCI-H460. Put plainly: Cytotoxicity against human NCI-H460 cells assessed as inhibition of growth incubated for 72 hrs by MTT assay. The note with it: NCI-H460, 72 h. It is filed as functional, cell-based. The method, boiled down:
as §1

Experiment [3] concerns SMMC-7721. Put plainly: Cytotoxicity against human SMMC7721 cells assessed as inhibition of growth incubated for 72 hrs by MTT assay. The note with it: SMMC-7721, 72 h. It is filed as functional, cell-based. The method, boiled down: as §1
Experiment [4] deals with HeLa. Put plainly: Cytotoxicity against human HeLa cells assessed as inhibition of growth incubated for 72 hrs by MTT assay. It is filed as functional, cell-based. The gist of the method: as §1
In experiment [5] the test system is BGC-823. Briefly: Cytotoxicity against human BGC823 cells assessed as inhibition of growth incubated for 72 hrs by MTT assay. It counts as functional, cell-based. The note with it: BGC-823, 72 h. The gist of the method: as §1
The subject of experiment [6] is SMMC-7721. Put plainly: Inhibition of MMP2 protein expression in human SMMC7721 cells at […] to 5.49 uM incubated for 24 hrs by Western blot analysis. It counts as functional, cell-based. The gist of the method:
(§2)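 SMMC7721 cells (5 × 10^5/well) treated with 0.61, 1.83 or 5.49 μM for 24 h, then lysed in RIPA buffer with protease inhibitors for 40 min on ice. Protein (60 μg) resolved on 10% SDS-PAGE and transferred to PVDF. Probed with MMP-2 or MMP-9 primary antibody and peroxidase-conjugated secondary, detected by chemiluminescence, normalized to GAPDH.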

For experiment [7], the system named is SMMC-7721. Put plainly: Inhibition of MMP9 gene expression in human SMMC7721 cells at […] to 5.49 uM incubated for 24 hrs by real-time PCR analysis. It is filed as functional, cell-based. The gist of the method: (§3)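 SMMC7721 cells (5 × 10^5/well) treated with 0.61, 1.83 or 5.49 μM for 24 h. Total RNA analysed by SYBR Green qPCR using MMP-2 and MMP-9 specific primers. Cycling: 95 °C for 10 min, then 44 cycles of 95 °C 10 s, 60 °C 20 s, 72 °C 20 s. GAPDH internal control.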

In experiment [8] the test system is SMMC-7721. Put plainly: Inhibition of MMP9 protein expression in human SMMC7721 cells at […] to 5.49 uM incubated for 24 hrs by Western blot analysis. It is filed as functional, cell-based. The method, boiled down:
as §2

Experiment [9] concerns SMMC-7721. Put plainly: Inhibition of cell adhesion of human SMMC7721 cells at 0.61 to 5.49 uM incubated for 1 hr by matrigel based assay. It counts as functional. The gist of the method: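 Wells coated overnight with Matrigel in 0.5% serum-free RPMI-1640, blocked with 2% BSA for 30 min and washed with PBS. SMMC7721 cells (2 × 10^4/well) added with 0.61, 1.83 or 5.49 μM and left to adhere for 1 h. Medium removed, 0.2% crystal violet applied for 10 min, dye dissolved in DMSO, OD read at 540 nm. Mean ± SD, n = 3.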

Experiment [10] has as its target Matrix metalloproteinase-9 (Homo sapiens) (UniProt P14780). Put plainly: Inhibition of MMP9 activity in human SMMC7721 cells incubated for 24 hrs by gelatin zymography. It counts as cell-based. The gist of the method:
(§4)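 SMMC7721 cells (2 × 10^5/well) treated with 0.61, 1.83 or 5.49 μM for 24 h. Culture supernatants run on 10% SDS-PAGE containing 0.1% gelatin. Gels washed in 2.5% Triton X-100 (three 1-h washes), then incubated 36 h at 37 °C in 50 mM Tris-HCl, 10 mM CaCl2, 1 μM ZnCl2, 0.2 M NaCl, pH 7.6. Coomassie R250 stain; bands at 72 kDa (MMP-2) and 92 kDa (MMP-9) quantified by densitometry. Mean ± SD, n = 3.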

In experiment [11] the test system is SMMC-7721. Briefly: Inhibition of MMP2 gene expression in human SMMC7721 cells at […] to 5.49 uM incubated for 24 hrs by real-time PCR analysis. It counts as functional, cell-based. The gist of the method: as §3
Experiment [12] concerns SMMC-7721. Put plainly: Inhibition of cell migration of human SMMC7721 cells incubated for 24 hrs by H and E staining based transwell chamber assay. It is filed as functional. The gist of the method:
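Transwell migration: 4 × 10^5 SMMC7721 cells in RPMI-1640 with 0.1% FBS plus 0.61, 1.83 or 5.49 μM placed in upper chamber; lower chamber held RPMI-1640 with 10% FBS. Cells on the lower membrane surface fixed in paraformaldehyde for 30 min and stained with H&E for 5 min. Methods give 6 h, legend gives 24 h. Vehicle control; mean ± SD, n = 3.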

Experiment [13] has as its system SMMC-7721. Briefly: Cytotoxicity against human SMMC7721 cells assessed as inhibition of growth at 0.6 to 5.5 uM incubated for 24 hrs by MTT assay. It is filed as functional, cell-based. The method, boiled down:
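SMMC7721 viability measured by MTT after exposure to 0, 0.61, 1.83, 5.49 or 16.5 μM for 0, 24, 48 and 72 h. Vehicle-treated cells served as control. Mean ± SD, n = 3.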

In experiment [14] the target is 72 kDa type IV collagenase (Homo sapiens) (UniProt P08253). Briefly: Inhibition of MMP2 activity in human SMMC7721 cells incubated for 24 hrs by gelatin zymography. It is filed as cell-based. The gist of the method: as §4
72 kDa type IV collagenase (Homo sapiens), sequence (P08253 110-660 limits assumed): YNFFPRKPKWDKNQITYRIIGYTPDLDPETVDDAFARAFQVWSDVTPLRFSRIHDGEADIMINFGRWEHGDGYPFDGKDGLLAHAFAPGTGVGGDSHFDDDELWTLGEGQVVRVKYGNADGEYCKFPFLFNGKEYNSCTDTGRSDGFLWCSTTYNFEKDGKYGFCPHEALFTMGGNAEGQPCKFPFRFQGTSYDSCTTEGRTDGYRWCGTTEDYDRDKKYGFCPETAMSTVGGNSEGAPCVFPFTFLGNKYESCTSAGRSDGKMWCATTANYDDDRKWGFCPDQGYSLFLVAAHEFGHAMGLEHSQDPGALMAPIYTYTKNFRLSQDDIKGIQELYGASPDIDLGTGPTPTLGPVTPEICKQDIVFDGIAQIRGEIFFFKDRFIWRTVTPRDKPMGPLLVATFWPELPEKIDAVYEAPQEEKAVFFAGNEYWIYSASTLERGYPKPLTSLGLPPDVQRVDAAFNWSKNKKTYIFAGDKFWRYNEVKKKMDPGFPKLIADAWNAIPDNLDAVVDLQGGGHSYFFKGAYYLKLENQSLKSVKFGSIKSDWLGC
Experiment [15] has as its system HCT-116. Briefly: Cytotoxicity against human HCT116 cells assessed as inhibition of growth at 200 uM incubated for 72 hrs by MTT assay. It is filed as functional. The conditions noted are these: for inhibition at 200 µM: HCT-116, 72 h.
For experiment [16], the system named is BGC-823. Put plainly: Cytotoxicity against human BGC823 cells assessed as inhibition of growth at 200 uM incubated for 72 hrs by MTT assay. It counts as functional. The conditions noted are these: for inhibition at 200 µM: BGC-823, 72 h.
Experiment [17] deals with SMMC-7721. Put plainly: Cytotoxicity against human SMMC7721 cells assessed as inhibition of growth at 200 uM incubated for 72 hrs by MTT assay. It is filed as functional. The note with it: for inhibition at 200 µM: SMMC-7721, 72 h.
For experiment [18], the system named is NCI-H460. Briefly: Cytotoxicity against human NCI-H460 cells assessed as inhibition of growth at 200 uM incubated for 72 hrs by MTT assay. It counts as functional. The note with it: for inhibition at 200 µM: NCI-H460, 72 h.
Experiment [19] deals with HeLa. Briefly: Cytotoxicity against human HeLa cells assessed as inhibition of growth at 200 uM incubated for 72 hrs by MTT assay. It is filed as functional.

Molecules are shown by their SMILES. Structures can show the parent of a compound that is named as a salt. The source made the active and inactive calls. No cut-off for these calls is given here.

Matrix metalloproteinase-9 (Homo sapiens), sequence (P14780 whole entry): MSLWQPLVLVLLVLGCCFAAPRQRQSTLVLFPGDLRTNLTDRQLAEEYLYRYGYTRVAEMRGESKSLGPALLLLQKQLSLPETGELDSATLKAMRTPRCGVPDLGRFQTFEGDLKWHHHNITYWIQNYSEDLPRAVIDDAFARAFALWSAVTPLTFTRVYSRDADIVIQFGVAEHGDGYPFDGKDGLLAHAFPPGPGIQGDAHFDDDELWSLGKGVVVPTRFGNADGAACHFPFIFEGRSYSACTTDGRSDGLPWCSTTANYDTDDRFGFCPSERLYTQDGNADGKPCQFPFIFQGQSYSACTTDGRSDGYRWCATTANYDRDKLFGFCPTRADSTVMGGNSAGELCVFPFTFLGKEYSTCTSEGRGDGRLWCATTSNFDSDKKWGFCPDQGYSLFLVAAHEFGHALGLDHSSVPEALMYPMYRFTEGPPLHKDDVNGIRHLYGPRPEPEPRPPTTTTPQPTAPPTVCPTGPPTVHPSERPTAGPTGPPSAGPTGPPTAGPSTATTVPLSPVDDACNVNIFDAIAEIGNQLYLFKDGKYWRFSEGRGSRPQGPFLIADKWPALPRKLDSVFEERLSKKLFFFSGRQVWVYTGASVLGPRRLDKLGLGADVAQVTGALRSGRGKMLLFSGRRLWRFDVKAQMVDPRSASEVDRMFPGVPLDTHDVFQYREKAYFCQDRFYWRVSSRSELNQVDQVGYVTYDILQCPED

Turning to `CCC(=O)[C@@H](C)[C@H]1O[C@@](O)([C@H](C)C(=O)OC[C@H](C)[C@H]2CC[C@]3(C)C[C@@H]4[C@H](CO)C[C@@H](O)[C@H]4[C@@](C)(O)C/C=C/23)[C@H](C)C[C@H]1C`, the IC50 in experiment [1] turned out to be 6.7 µM; in [2] it was 4.1 µM; in experiment [3], 8.9 µM; in [4] it was 6.7 µM; in experiment [5], 7 µM.
`CCCC(=O)[C@@H](C)[C@H]1O[C@@](O)([C@H](C)C(=O)OC[C@H](C)[C@H]2CC[C@]3(C)C[C@@H]4[C@H](CO)C[C@@H](O)[C@H]4[C@@](C)(O)C/C=C/23)[C@H](C)C[C@H]1C`: the IC50 in [1] turned out to be 5.8 µM; in experiment [2], 3.5 µM; in experiment [3], 9.6 µM; in [4], 7.6 µM; in [5], 10.5 µM. The inhibition result in experiment [6], in experiment [8] and in [9] was “Active” throughout. Moreover, the inhibition entry in [7], in experiment [10], in experiment [11], in [12] and in experiment [14] was “Dose-dependent effect” each time. In addition, the outcome in experiment [13] was inactive.
For the compound `CC(C)[C@H]1C[C@H](O)[C@]2(C)C[C@@H]3[C@H](CO)C[C@@H](O)[C@H]3[C@@](C)(O)C/C=C/12`, the IC50 in experiment [1], in [2], in experiment [3], in experiment [4] and in experiment [5] was above 100 µM throughout. Besides, the inhibition at 200 µM in experiment [15], in experiment [16], in experiment [17], in [18] and in experiment [19] was 50% each time.
As to `CCC(=O)[C@@H](C)[C@H]1O[C@@](O)([C@@H](C)C(=O)OC[C@H](C)[C@H]2CC[C@]3(C)C[C@@H]4[C@H](CO)C[C@@H](O)[C@H]4[C@@](C)(O)C/C=C/23)[C@H](C)C[C@H]1C`, the IC50 in experiment [1] worked out at 8 µM; in experiment [2] it was 6.1 µM; in experiment [3], 14.1 µM; in [4], 9.3 µM; in [5] it was 9.5 µM.
`CC(C)[C@H]1CC[C@]2(C)C[C@@H]3[C@H](CO)C[C@@H](O)[C@H]3[C@@](C)(O)C/C=C/12`: the IC50 in experiment [1], in [2], in experiment [3], in [4] and in [5] was above 100 µM each time. Besides, the inhibition at 200 µM in [15], in experiment [16], in experiment [17], in experiment [18] and in experiment [19] was 90% in each case.
Regarding `CC(C)[C@H]1C[C@@H](O)[C@]2(C)C[C@@H]3[C@H](CO)C[C@@H](O)[C@H]3[C@@](C)(O)C/C=C/12`, the IC50 in [1], in [2], in experiment [3], in experiment [4] and in [5] was above 100 µM in each case. Also, the inhibition at 200 µM in experiment [15], in [16], in [17], in [18] and in experiment [19] was 50% each time.
Consider `COc1cccc2c1C(=O)c1c(O)c3c(c(O)c1C2=O)C[C@@](O)(C(=O)CO)C[C@@H]3O[C@H]1C[C@H](N)[C@H](O)[C@H](C)O1` [DOXORUBICIN HYDROCHLORIDE], for which the IC50 in experiment [1] turned out to be 1.4 µM; in experiment [2], 1 µM; in [3], 2.2 µM; in experiment [5], 1.5 µM.
For `CC(C)[C@@]1(O)CC[C@]2(C)C[C@@H]3[C@H](CO)C[C@@H](O)[C@H]3[C@@](C)(O)C/C=C\21`, the IC50 in experiment [1], in [2], in experiment [3], in experiment [4] and in [5] was above 100 µM throughout. Besides, the inhibition result in experiment [15], in [16], in experiment [17], in experiment [18] and in experiment [19] was “inactive” each time.
